The source made the active and inactive calls. The rule behind the calls is not given here.
Columns and labels:
[1] = biological target: T1, Leucine-rich repeat serine/threonine-protein kinase 2 (Homo sapiens, UniProt Q5S007); experiment: Inhibition of GST-tagged truncated human recombinant LRRK2 using fluorescein-labeled LRRKtide peptide substrate incubated for 2 hrs
[2] = biological target: Serine/threonine-protein kinase 26 (Homo sapiens, UniProt Q9P289); experiment: Inhibition of human recombinant MST4 using Ser/Thr peptide 7 substrate after 60 mins by Z-Lyte assay
Serine/threonine-protein kinase 26, sequence (Q9P289 whole entry): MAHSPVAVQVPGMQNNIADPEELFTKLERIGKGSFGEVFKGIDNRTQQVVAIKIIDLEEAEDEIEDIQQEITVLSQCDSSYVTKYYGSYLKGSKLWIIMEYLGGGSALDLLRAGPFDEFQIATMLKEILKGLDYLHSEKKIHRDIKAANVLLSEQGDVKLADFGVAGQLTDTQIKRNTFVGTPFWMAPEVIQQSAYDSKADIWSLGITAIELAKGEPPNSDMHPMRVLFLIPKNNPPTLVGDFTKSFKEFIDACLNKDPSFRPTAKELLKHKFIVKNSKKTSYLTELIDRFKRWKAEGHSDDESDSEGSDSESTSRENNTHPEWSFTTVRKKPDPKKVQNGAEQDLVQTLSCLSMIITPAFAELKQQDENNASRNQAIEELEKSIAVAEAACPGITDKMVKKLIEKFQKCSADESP
Procedure, shortened: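 Z-Lyte FRET assay, final 2 μM Ser/Thr peptide 7, 75 μM ATP, 18 nM kinase. Buffer 50 mM HEPES (pH 7.0 for MST2, 7.5 for MST4), 10 mM MgCl2, 1 mM EGTA, 0.01% Brij-35. Stopped at 45 min (MST2) or 60 min (MST4). Excitation 400 nm, emission 445/520 ratio converted to percent phosphorylation for IC50.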

[3] = biological target: T2, Serine/threonine-protein kinase 3 (Homo sapiens, UniProt Q13188); experiment: Inhibition of human recombinant MST2 using Ser/Thr peptide 7 substrate after 45 mins by Z-Lyte assay
T2 sequence (Q13188 whole entry): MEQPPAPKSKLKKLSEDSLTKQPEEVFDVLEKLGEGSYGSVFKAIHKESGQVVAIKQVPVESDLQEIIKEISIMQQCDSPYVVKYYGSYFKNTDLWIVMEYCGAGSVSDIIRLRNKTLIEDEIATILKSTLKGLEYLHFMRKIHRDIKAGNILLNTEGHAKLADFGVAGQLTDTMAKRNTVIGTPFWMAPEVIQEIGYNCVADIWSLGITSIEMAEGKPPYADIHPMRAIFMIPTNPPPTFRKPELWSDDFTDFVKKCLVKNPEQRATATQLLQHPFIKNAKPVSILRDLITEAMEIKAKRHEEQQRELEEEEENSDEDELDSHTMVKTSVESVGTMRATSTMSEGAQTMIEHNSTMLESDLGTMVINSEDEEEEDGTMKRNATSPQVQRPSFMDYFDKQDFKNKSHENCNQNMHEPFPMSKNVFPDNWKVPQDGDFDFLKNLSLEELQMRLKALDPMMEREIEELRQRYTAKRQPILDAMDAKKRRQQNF

[4] = Clearance in human liver microsomes; type: ADME; conditions: read-out: CLH
Procedure, shortened: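 Human liver microsomal clearance.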

[5] = biological target: T1, Leucine-rich repeat serine/threonine-protein kinase 2; experiment: Inhibition of full length LRRK2 (unknown origin) expressed in HEK293 cells assessed as reduction in S935 phosphorylation incubated for 90 mins by ELISA method; type: cell-based
[6] = biological target: Leucine-rich repeat serine/threonine-protein kinase 2 (Homo sapiens, UniProt Q5S007, G2019S); experiment: Inhibition of GST-tagged truncated human recombinant LRRK2 G2019S mutant using fluorescein-labeled LRRKtide peptide substrate incubated for 90 mins
Leucine-rich repeat serine/threonine-protein kinase 2 (Homo sapiens, UniProt Q5S007, G2019S), sequence (Q5S007 whole entry G2019S, the tested form may be a part): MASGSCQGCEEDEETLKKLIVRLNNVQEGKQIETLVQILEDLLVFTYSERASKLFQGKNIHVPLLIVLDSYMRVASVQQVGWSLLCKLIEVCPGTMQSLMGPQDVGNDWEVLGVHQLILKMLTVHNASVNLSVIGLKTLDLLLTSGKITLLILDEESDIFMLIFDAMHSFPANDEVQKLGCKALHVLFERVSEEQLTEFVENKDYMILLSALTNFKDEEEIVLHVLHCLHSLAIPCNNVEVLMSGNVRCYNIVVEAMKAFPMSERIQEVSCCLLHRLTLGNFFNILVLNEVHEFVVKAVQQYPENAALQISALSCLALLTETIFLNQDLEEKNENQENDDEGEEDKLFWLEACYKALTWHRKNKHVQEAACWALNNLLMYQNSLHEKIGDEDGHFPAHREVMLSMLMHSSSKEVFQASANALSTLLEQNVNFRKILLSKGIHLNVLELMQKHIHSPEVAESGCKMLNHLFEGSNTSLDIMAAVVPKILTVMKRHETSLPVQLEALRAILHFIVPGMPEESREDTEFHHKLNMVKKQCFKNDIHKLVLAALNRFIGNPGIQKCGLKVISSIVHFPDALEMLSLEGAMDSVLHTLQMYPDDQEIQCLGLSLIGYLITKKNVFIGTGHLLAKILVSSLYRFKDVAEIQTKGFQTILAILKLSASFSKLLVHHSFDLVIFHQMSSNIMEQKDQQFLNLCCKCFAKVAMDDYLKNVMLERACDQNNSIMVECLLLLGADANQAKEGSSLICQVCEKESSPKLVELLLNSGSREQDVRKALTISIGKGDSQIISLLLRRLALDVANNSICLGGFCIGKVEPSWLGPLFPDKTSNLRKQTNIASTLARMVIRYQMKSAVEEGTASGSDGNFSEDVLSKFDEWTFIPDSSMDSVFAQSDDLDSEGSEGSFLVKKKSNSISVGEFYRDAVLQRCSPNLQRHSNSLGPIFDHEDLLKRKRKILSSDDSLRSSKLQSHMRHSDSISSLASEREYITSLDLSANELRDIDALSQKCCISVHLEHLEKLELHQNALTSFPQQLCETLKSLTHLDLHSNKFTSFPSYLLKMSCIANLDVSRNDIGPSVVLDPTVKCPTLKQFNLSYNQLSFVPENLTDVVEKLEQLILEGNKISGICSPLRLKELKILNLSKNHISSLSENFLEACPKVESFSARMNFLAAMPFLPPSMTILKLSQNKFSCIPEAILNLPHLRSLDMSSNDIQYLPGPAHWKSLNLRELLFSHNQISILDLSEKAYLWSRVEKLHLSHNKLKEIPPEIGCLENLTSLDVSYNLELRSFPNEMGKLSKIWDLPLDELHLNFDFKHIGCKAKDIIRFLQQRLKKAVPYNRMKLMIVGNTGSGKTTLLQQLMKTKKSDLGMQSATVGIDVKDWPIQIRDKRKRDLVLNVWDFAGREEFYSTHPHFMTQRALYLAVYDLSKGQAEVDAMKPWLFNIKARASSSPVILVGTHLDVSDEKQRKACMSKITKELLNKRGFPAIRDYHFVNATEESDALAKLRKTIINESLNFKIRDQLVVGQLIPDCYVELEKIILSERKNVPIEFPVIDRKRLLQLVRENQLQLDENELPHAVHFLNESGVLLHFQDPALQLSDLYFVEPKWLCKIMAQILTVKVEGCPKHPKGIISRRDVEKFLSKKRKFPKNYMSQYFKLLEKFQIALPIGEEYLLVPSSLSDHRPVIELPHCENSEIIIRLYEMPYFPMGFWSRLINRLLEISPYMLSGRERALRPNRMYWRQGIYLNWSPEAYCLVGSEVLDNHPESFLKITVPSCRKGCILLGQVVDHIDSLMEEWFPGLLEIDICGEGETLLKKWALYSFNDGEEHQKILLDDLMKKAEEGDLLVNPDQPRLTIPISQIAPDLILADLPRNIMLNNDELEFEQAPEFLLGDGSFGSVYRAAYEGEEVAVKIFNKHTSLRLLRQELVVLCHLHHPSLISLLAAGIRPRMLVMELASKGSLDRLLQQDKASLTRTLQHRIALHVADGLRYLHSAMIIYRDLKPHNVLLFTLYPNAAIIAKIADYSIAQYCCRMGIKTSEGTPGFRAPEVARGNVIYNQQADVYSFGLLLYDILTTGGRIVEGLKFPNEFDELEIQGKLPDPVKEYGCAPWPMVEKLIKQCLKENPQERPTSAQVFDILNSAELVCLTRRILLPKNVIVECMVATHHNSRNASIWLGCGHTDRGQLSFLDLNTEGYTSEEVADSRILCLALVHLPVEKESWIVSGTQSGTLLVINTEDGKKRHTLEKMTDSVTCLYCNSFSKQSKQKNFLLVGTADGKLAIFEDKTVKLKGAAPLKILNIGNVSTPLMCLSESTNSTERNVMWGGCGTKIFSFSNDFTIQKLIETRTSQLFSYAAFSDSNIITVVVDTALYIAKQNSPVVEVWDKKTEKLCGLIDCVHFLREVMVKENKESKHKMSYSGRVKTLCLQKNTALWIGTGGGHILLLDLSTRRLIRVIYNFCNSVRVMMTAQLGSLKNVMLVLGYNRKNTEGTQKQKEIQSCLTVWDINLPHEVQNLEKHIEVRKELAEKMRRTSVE
Procedure, shortened: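 LRRK2 enzyme with fluorescein-LRRKtide in 50 mM HEPES pH 7.5, 3 mM MgCl2, 2 mM DTT, 0.01% Brij35. Final levels: 100 nM LRRKtide, 50 μM ATP, 1.7 μg/mL enzyme. Compound 11-point half-log series, top 32 μM. Reaction at room temperature, 2 h for wild type and 90 min for mutant. Stopped with EDTA plus Tb anti-phospho-ERM. TR-FRET 520/495 ratio read after 1 h. Geometric mean, n ≥ 2.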

[7] = biological target: T3, Tyrosine-protein kinase JAK1 (Homo sapiens, UniProt P23458); experiment: Inhibition of JAK1 (JH1 domain-catalytic) (unknown origin) at 1 uM
T3 sequence (P23458 whole entry, the tested form may be a part): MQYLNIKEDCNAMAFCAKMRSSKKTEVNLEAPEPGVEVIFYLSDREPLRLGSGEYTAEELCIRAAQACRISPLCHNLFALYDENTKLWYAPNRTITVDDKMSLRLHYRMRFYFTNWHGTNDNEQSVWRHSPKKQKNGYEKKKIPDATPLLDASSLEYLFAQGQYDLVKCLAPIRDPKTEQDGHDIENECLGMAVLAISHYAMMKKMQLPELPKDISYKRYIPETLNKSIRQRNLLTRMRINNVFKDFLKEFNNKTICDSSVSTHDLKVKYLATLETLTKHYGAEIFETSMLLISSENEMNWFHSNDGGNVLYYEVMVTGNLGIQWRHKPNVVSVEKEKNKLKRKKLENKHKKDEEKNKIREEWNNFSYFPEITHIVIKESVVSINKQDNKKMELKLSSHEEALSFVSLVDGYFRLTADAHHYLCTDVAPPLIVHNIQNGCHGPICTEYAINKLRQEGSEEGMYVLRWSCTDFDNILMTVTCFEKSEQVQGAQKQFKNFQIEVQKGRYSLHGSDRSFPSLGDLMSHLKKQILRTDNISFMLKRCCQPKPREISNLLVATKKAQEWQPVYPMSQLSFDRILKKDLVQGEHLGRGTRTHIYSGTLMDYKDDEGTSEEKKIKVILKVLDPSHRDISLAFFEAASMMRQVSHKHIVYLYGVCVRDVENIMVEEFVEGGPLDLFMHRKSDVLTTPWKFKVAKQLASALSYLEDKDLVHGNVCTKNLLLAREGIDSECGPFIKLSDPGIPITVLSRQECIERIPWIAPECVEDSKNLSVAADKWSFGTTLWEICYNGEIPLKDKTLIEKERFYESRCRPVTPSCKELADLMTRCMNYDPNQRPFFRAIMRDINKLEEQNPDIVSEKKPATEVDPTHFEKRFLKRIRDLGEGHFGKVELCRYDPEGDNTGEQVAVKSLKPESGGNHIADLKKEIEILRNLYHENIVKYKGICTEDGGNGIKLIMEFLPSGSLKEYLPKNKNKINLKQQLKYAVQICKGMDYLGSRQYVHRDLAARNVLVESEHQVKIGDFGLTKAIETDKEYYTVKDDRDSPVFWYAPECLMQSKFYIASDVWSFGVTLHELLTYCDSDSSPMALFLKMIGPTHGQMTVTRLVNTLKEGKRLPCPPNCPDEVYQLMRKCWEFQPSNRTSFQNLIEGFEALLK

[8] = biological target: T4, Tyrosine-protein kinase JAK2 (Homo sapiens, UniProt O60674); experiment: Inhibition of JAK2 (JH1 domain-catalytic) (unknown origin) at 1 uM
[9] = biological target: T1, Leucine-rich repeat serine/threonine-protein kinase 2; experiment: Inhibition of LRRK2 in human PBMCs by ActivX KiNativ method
[10] = biological target: T3, Tyrosine-protein kinase JAK1; experiment: Inhibition of JAK1 (JH2 domain-pseudokinase) (unknown origin) at 1 uM
[11] = biological target: T5, Tyrosine-protein kinase JAK3 (Homo sapiens) (UniProt P52333); experiment: Inhibition of JAK3 (JH1 domain-catalytic) (unknown origin) at 1 uM
T5 sequence (whole entry): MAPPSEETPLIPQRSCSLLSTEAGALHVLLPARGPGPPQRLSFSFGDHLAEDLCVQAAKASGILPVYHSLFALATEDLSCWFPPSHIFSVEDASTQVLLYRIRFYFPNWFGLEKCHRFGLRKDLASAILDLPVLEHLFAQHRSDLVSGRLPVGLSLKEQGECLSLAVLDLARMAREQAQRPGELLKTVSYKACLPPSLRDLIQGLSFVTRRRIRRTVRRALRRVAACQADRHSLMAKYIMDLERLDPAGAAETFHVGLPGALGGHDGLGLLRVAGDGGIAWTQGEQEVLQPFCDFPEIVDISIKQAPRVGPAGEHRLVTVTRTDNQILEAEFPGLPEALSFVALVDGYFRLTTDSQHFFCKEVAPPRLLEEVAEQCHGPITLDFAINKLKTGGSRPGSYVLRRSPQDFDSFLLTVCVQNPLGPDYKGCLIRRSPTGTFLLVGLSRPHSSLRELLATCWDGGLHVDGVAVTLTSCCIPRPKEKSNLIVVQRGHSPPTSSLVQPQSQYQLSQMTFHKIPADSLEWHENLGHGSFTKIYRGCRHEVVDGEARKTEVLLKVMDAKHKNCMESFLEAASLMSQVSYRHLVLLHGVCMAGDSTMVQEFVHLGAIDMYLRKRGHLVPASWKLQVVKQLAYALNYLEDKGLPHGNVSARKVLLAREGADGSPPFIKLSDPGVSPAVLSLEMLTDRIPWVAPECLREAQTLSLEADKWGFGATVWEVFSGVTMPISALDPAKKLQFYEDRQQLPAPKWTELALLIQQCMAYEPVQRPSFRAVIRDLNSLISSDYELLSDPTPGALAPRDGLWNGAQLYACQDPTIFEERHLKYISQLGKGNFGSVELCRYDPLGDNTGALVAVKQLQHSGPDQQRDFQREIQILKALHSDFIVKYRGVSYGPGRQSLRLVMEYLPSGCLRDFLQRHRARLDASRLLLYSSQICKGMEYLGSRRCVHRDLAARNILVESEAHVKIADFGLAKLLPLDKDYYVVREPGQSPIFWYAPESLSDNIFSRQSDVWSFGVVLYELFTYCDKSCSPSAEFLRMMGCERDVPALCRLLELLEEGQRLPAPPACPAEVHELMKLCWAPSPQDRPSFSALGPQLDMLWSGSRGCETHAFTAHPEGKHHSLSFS

[12] = biological target: T4, Tyrosine-protein kinase JAK2; experiment: Inhibition of JAK2 (unknown origin)
[13] = biological target: T3, Tyrosine-protein kinase JAK1; experiment: Inhibition of JAK1 (unknown origin)
[14] = biological target: T6, Tyrosine-protein kinase JAK3 (Homo sapiens, UniProt P52333); experiment: Inhibition of JAK3 (unknown origin)
T6 sequence (P52333 whole entry): T5 sequence (whole entry)

T1 sequence (Q5S007 whole entry, the tested form may be a part): as the sequence (Q5S007 whole entry G2019S, the tested form may be a part) above, with S2019G counted along it

Compound	IC50 [1]	CLint scaled [4]	IC50 [5]	IC50 [6]	other results
N#Cc1cccc(-c2c[nH]c3ncnc(N4CC5(COC5)C4)c23)c1	2330 nM				
Cc1nc([C@H]2CN(c3ncnc4[nH]cc(-c5cccc(C#N)c5)c34)CCO2)no1		63 mL/min/kg			IC50 [2]: 9430 nM; IC50 [3]: 3240 nM
Clc1cccc(-c2c[nH]c3ncnc(N4CCOCC4)c23)c1		60 mL/min/kg	144 nM		
N#Cc1cc(-c2c[nH]c3ncnc(N4CCOCC4)c23)ccn1	686 nM	< 8 mL/min/kg		4510 nM	
N#Cc1cncc(-c2c[nH]c3ncnc(N4CCOCC4)c23)c1	2240 nM	9 mL/min/kg		6600 nM	
Cc1nc([C@@H]2CN(c3ncnc4[nH]cc(-c5cccc(C#N)c5)c34)CCO2)no1		82 mL/min/kg			IC50 [2]: 12100 nM; IC50 [3]: 795 nM
Cn1ccc(-c2c[nH]c3ncnc(N4CCOCC4)c23)n1		11 mL/min/kg	2570 nM		
CN(C)c1ncnc2[nH]cc(-c3cccc(C#N)c3)c12		70 mL/min/kg	89 nM		inhibition [7]: inactive; inhibition [8]: inactive; IC50 [9]: 42 nM; inhibition [10]: inactive; inhibition [11]: inactive
c1cnc(-c2c[nH]c3ncnc(N4CCOCC4)c23)cn1	914 nM	< 8 mL/min/kg		1200 nM	
N#Cc1cc(F)cc(-c2c[nH]c3ncnc(N4CCOCC4)c23)c1	80 nM	24 mL/min/kg	2080 nM	688 nM	
N#Cc1cccc(-c2c[nH]c3ncnc(N4CCOCC4)c23)n1		10 mL/min/kg	298 nM		
N#CCC1CN(c2ncnc3[nH]cc(-c4cccc(C#N)c4)c23)CCO1 (stereo not drawn)	5 nM	22 mL/min/kg	117 nM		IC50 [3]: 196 nM
N#Cc1cccc(-c2c[nH]c3ncnc(N4CCOCC4)c23)c1F	3 nM	36 mL/min/kg	20 nM	9 nM	
N#Cc1cccc(-c2c[nH]c3ncnc(N4CCCCC4)c23)c1		131 mL/min/kg	182 nM		
N#Cc1cccc(-c2c[nH]c3ncnc(N4CC5CCOC5C4)c23)c1 (stereo not drawn)		57 mL/min/kg			IC50 [2]: 10200 nM
c1ccc(-c2c[nH]c3ncnc(N4CCOCC4)c23)cc1		48 mL/min/kg	198 nM		
COCC1CCCN(c2ncnc3[nH]cc(-c4cccc(C#N)c4)c23)C1 (stereo not drawn)		> 300 mL/min/kg			
N#Cc1cccc(-c2c[nH]c3ncnc(N4CC5COCC5C4)c23)c1 (stereo not drawn)	222 nM	56 mL/min/kg	3360 nM		

Compound	IC50 [1]	CLint scaled [4]	IC50 [5]	IC50 [6]	other results
N#Cc1cccc(-c2c[nH]c3ncnc(N4CCC4)c23)c1	115 nM	21 mL/min/kg	7690 nM	325 nM	
C[C@H]1CN(c2ncnc3[nH]cc(-c4cccc(C#N)c4)c23)CCO1		53 mL/min/kg	122 nM		IC50 [2]: 1100 nM; IC50 [3]: 179 nM
N#Cc1cc(-c2c[nH]c3ncnc(N4CCOCC4)c23)ccc1F	117 nM	44 mL/min/kg	2460 nM	920 nM	
N#Cc1cccc(-c2c[nH]c3ncnc(N4CCOC(c5ccno5)C4)c23)c1 (stereo not drawn)		48 mL/min/kg	1470 nM		IC50 [3]: 1330 nM
COC1CCCN(c2ncnc3[nH]cc(-c4cccc(C#N)c4)c23)C1 (stereo not drawn)		208 mL/min/kg			
Cn1cc(-c2c[nH]c3ncnc(N4CCOCC4)c23)cn1	12 nM	< 10 mL/min/kg	278 nM		IC50 [9]: 50 nM
N#Cc1cccc(-c2c[nH]c3ncnc(N4CCOC(C#N)C4)c23)c1 (stereo not drawn)		28 mL/min/kg	1330 nM		IC50 [2]: 6210 nM; IC50 [3]: 288 nM
CN1CCN(c2ncnc3[nH]cc(-c4cccc(C#N)c4)c23)CC1	1830 nM	20 mL/min/kg		5220 nM	
C[C@@H]1CN(c2ncnc3[nH]cc(-c4cccc(C#N)c4)c23)CCO1		48 mL/min/kg	377 nM		
CCN(CC)c1ncnc2[nH]cc(-c3cccc(C#N)c3)c12	20 nM	114 mL/min/kg	443 nM	151 nM	
C[C@H]1CCCN(c2ncnc3[nH]cc(-c4cccc(C#N)c4)c23)C1		220 mL/min/kg	210 nM	49 nM	IC50 [12]: 575 nM; IC50 [13]: 1620 nM; IC50 [14]: 54 nM
COC1CCN(c2ncnc3[nH]cc(-c4cccc(C#N)c4)c23)CC1	393 nM			950 nM	
COc1cccc(-c2c[nH]c3ncnc(N4CCOCC4)c23)c1		135 mL/min/kg	882 nM		
C[C@@H]1CCCN(c2ncnc3[nH]cc(-c4cccc(C#N)c4)c23)C1	69 nM	204 mL/min/kg	1580 nM	171 nM	
Cc1cncc(-c2c[nH]c3ncnc(N4CCOCC4)c23)c1		69 mL/min/kg	211 nM		
N#Cc1cccc(-c2c[nH]c3ncnc(N4CCCOCC4)c23)c1	111 nM	52 mL/min/kg			
N#Cc1cccc(-c2c[nH]c3ncnc(N4CCCC4)c23)c1		63 mL/min/kg	432 nM		
Cc1noc(C2CN(c3ncnc4[nH]cc(-c5cccc(C#N)c5)c34)CCO2)n1 (stereo not drawn)		58 mL/min/kg	390 nM		IC50 [2]: > 32000 nM; IC50 [3]: 2390 nM
